Measurements: paper PMC3184254 (Nature Chemical Biology, 2011)
Read-outs that look alike come from different tables or passages of the source.

Columns and labels:
[1] = tested on: MDA-MB-231 cells; assay: MTT assay, MDA-MB-231; assay type: cell-based, human
[2] = tested on: histone marks in MDA-MB-231 cells; assay: Quantitative MS analysis of histone modifications; assay type: cell-based, human; conditions: 1 μM for 48 h
How it was run: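 MDA-MB-231 cells were treated at 1 µM for 48 h. Histones were acid-extracted, derivatized with propionic anhydride and digested with trypsin. Mock and treated samples carried D0 or D5 propionyl labels. Peptides were analysed by LC-MS/MS on an Orbitrap, with all data manually verified.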

[3] = tested on: H3K9me2 levels in J1 mES cells; assay: Cellular potency; assay type: cell-based; conditions: Mus musculus, 48 h, read-out: IC50 cellular potency
[4] = tested on: HSC1-EF1α-EGFP-Puromycin retrovirus in J1 mES cells; assay: Reactivation of silent EGFP retrovirus vector, flow cytometry; assay type: cell-based, mouse
[5] = tested on: J1 mES cells; assay: SSEA1 pluripotency marker immunostaining, flow cytometry; assay type: cell-based, mouse; conditions: day 10; 2 μM
[6] = tested on: H3K9me2 mark in bulk histones in several cell lines; conditions: cited from earlier work
[7] = tested on: cellular assays; assay: Cellular assays, comparison with BIX01294; assay type: cell-based; conditions: Supplementary Fig. 1
[8] = target: T1, G9a (Homo sapiens, UniProt Q96KQ7); assay: SAHH-coupled assay, G9a; assay type: biochemical
T1 sequence (Q96KQ7 1-1210): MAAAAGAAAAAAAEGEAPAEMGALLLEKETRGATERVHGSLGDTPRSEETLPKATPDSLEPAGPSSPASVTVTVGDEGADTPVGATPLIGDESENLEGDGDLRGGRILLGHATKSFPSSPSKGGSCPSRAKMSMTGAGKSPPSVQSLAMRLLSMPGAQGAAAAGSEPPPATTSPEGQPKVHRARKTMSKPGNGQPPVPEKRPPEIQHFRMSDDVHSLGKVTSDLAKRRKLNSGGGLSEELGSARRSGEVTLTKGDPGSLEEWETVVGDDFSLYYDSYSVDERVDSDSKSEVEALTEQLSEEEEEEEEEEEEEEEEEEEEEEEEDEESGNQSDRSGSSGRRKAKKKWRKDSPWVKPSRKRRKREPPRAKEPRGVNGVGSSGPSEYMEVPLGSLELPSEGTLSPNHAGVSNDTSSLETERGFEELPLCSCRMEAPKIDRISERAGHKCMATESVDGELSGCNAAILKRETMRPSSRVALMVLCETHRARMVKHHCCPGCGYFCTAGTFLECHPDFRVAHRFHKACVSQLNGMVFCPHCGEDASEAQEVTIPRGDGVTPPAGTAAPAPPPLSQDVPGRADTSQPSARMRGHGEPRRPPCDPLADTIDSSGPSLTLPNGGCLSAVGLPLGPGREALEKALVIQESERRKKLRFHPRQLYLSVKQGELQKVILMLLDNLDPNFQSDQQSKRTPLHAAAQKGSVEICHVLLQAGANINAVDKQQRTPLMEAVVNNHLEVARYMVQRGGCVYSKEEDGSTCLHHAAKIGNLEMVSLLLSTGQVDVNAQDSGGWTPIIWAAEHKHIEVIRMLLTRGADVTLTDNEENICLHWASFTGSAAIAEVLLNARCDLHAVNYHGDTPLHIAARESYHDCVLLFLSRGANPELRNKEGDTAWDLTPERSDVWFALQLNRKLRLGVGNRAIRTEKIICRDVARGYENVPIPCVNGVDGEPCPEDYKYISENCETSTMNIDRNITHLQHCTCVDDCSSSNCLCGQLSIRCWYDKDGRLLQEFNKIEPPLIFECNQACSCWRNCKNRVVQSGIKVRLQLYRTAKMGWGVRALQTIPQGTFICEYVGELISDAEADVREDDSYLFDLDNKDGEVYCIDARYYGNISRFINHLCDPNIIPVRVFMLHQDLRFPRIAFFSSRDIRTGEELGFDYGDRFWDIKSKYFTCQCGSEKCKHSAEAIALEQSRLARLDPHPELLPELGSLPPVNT

[9] = target: GLP (Homo sapiens, UniProt Q9H9B1); assay: SAHH-coupled assay, GLP; assay type: biochemical
[10] = target: SUV39H2 (Homo sapiens, UniProt Q9H5I1); assay: SAHH-coupled assay, SUV39H2; assay type: biochemical; conditions: SAHH-coupled assay
How it was run: (§1)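 A fluorescence-based coupled assay used S-adenosyl-L-homocysteine hydrolase to follow conversion of cofactor SAM to SAH by the methyltransferase. IC50 values are the average of at least two separate experiments.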

[11] = target: T2, SETD7 (Homo sapiens, UniProt Q8WTS6); assay: SAHH-coupled assay, SETD7; assay type: biochemical; conditions: SAHH-coupled assay
T2 sequence (Q8WTS6 1-366): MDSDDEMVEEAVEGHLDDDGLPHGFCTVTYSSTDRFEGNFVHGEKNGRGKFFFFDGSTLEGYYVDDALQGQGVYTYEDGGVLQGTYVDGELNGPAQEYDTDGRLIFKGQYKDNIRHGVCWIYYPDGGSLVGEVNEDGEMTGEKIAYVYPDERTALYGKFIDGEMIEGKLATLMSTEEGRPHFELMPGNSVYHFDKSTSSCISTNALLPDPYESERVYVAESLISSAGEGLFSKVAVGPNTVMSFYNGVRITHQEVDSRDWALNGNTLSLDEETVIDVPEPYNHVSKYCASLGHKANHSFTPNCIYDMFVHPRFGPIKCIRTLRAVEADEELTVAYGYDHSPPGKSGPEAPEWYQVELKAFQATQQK
How it was run: as §1

[12] = target: T3, SETD8 (Homo sapiens, UniProt Q9NQR1); assay: SAHH-coupled assay, SETD8; assay type: biochemical; conditions: SAHH-coupled assay
T3 sequence (Q9NQR1 1-393): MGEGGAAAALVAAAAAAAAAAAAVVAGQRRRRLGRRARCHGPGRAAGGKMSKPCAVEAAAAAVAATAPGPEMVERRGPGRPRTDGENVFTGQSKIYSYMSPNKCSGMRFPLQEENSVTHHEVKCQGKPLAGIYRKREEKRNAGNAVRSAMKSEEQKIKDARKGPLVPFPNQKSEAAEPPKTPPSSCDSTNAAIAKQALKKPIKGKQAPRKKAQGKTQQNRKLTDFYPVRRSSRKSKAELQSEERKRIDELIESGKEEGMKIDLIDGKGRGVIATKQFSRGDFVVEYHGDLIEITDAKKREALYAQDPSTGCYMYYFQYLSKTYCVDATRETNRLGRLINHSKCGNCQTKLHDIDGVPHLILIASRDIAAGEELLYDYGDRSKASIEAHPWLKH
How it was run: as §1

[13] = target: PRMT3 (Homo sapiens, UniProt O60678); assay: SAHH-coupled assay, PRMT3; assay type: biochemical; conditions: SAHH-coupled assay
How it was run: as §1

[14] = tested on: panel of 24 kinases; assay: Kinase selectivity panel; assay type: biochemical
[15] = tested on: H3K9me2 levels in MDA-MB-231 cells; assay: H3K9me2 in-cell western, MDA-MB-231; assay type: cell-based, human; conditions: read-out: IC50 for reduction of H3K9me2 levels; MDA-MB-231 cells, 48 h exposure, in-cell western
[16] = tested on: retrovirus long terminal repeat and MAGEA2 promoter in mES cells; assay: Bisulfite sequencing DNA methylation in mES cells; assay type: cell-based, mouse; conditions: after 10 d of treatment
How it was run: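 J1 mouse ES cells were grown on 0.1% gelatin in DMEM with 15% ES-qualified FBS, 4 mM L-glutamine, 0.1 mM nonessential amino acids, 1 mM pyruvate, 0.55 mM 2-mercaptoethanol and LIF. They carried a silenced HSC1 retroviral EGFP-puromycin reporter driven by the EF1a promoter.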

Sequence of PRMT3 (O60678 whole entry, species assumed): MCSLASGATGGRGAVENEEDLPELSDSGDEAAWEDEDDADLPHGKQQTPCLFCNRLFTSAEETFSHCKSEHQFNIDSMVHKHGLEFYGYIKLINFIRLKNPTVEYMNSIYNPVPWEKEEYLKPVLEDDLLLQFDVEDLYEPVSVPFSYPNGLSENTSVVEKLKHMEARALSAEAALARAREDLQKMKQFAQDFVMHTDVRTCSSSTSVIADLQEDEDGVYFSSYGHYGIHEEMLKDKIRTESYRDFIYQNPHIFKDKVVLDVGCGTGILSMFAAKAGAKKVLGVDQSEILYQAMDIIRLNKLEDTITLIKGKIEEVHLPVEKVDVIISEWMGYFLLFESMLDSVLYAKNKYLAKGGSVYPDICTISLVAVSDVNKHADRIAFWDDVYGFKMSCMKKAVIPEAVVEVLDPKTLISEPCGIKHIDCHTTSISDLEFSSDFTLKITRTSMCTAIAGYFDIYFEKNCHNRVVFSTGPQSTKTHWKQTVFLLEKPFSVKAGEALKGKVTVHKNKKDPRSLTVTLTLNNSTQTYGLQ
Sequence of GLP (Q9H9B1 whole entry): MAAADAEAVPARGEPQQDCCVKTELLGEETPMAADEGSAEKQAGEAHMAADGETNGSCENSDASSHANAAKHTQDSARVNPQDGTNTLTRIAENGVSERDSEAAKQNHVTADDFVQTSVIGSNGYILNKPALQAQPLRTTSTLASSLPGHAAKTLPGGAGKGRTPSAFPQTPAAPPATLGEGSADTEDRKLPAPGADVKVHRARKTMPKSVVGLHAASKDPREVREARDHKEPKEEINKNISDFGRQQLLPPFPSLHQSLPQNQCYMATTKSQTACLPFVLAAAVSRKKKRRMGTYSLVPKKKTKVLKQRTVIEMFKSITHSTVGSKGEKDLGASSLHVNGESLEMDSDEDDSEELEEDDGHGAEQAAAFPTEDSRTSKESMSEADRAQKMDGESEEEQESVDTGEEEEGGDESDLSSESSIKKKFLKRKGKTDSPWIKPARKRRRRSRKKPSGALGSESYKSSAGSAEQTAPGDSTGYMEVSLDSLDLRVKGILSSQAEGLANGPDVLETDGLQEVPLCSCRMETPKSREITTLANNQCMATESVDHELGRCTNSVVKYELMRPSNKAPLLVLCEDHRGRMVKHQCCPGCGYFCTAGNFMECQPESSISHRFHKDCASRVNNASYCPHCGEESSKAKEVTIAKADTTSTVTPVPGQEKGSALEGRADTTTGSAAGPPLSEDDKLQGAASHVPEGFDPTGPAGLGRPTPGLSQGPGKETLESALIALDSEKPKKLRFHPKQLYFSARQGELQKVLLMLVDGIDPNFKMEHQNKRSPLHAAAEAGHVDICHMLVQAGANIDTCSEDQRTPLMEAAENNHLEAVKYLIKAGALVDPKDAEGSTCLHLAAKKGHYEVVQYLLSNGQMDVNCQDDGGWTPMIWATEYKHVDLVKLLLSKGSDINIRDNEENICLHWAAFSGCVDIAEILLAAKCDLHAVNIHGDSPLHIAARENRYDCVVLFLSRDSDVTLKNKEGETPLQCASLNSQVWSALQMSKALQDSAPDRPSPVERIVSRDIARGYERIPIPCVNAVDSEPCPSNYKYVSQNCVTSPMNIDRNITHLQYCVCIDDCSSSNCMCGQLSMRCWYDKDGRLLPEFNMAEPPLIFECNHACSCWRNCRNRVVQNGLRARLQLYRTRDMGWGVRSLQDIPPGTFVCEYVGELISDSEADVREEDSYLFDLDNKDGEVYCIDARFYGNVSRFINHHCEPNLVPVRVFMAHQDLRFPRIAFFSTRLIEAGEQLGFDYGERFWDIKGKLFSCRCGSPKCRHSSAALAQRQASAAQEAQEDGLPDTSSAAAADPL
Sequence of SUV39H2 (Q9H5I1 whole entry, species assumed): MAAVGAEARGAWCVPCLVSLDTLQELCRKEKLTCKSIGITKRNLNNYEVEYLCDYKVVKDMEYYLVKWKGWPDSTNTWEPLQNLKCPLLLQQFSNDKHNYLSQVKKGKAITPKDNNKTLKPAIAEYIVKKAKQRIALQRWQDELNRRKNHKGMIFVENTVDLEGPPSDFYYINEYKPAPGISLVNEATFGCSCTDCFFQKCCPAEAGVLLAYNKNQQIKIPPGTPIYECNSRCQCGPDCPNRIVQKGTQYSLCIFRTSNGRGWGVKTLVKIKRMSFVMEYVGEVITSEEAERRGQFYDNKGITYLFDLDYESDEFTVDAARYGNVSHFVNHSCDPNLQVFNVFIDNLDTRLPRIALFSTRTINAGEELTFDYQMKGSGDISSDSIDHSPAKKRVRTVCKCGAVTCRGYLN

COc1cc2nc(N3CCCN(C)CC3)nc(NC3CCN(Cc4ccccc4)CC3)c2cc1OC [BIX01294, reference compound]
EC50 ([1]; Homo sapiens, MDA-MB-231, read-out: EC50 cellular toxicity (MTT)): 2.7 µM | levels of H3K9me2 by quantitative MS [2]: to a lesser extent than UNC0638 did | levels of H3K9me3 by quantitative MS [2]: remained constant | IC50 [3]: 2.04 µM | EGFP+ cells ([4]; day 10, 2 μM, untreated 36%): 53% | state of treated cells ([4]; day 12, 2 μM): arrested or died | SSEA1 positive cells [5]: 65% | abundance of H3K9me2 mark in bulk histones ([6]; at 4.1 μM, several cell lines): reduced | concentration toxic to cells [6]: higher than 4.1 μM

COc1cc2c(NC3CCN(C)CC3)nc(N3CCCN(C)CC3)nc2cc1OCCOCCN(C)C [UNC0321]
potency in cellular assays relative to BIX01294 [7]: less potent than BIX01294

COc1cc2c(N(C)C3CCN(C(C)C)CC3)nc(C3CCCCC3)nc2cc1OCCCN1CCCC1 [UNC0737]
fold less potent than UNC0638 ([8]; G9a and GLP biochemical assays): > 300 fold | IC50 ([8]; SAHH-coupled assay): 5 µM | IC50 [9]: > 10 µM | IC50 [10]: inactive | IC50 [11]: inactive | IC50 [12]: inactive | IC50 [13]: inactive | activity against panel of 24 kinases [14]: inactive | IC50 [15]: > 5 µM | EC50 ([1]; read-out: EC50 cellular toxicity (MTT), MDA-MB-231 cells (n = 3)): 8.7 µM | reactivation of EGFP expression ([4]; 500 nM, above the 36% EGFP+ cells of untreated sample): did not reactivate EGFP expression | DNA methylation of retrovirus LTR and MAGEA2 promoter [16]: hypermethylated
